For series [1], the species on record is Mus musculus. As to the kind of experiment: Ability to activate CBA/CaJ Mice spleen cells to proliferate in vitro by measuring new DNA synthesis in a [3H]thymidine incorporation assay at 0.05 mM. The series is classed as functional. The method, boiled down:
(§1)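 Spleen cells from CBA/CaJ mice, 1 × 10^5 per 0.2 mL, cultured with compound for 48 h in total. [3H]thymidine (0.5 μCi/0.02 mL) was added after 24 h, then cells were harvested and uptake was counted in a β-counter. Results are CPM as mean ± SD of quadruplicate assays.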
For orientation: Incorporation of labelled thymidine or its analogues reports DNA synthesis.

Series [2] deals with Semliki Forest virus. Put plainly: Effect against semliki forest virus infection in mice at an ip dose of 100 mg/kg. The series is classed as functional. To be noted: route intraperitoneal. The method, boiled down:
(§2)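 Female Swiss Webster mice (about 20 g) received compound or placebo ip in aqueous 2% sodium bicarbonate as half-daily doses at -24 and -18 h before virus. […] Read-outs were survivors/total over 21 days and mean survival time of mice that died. Mice dying within a day or two of dosing were excluded. Significance was by two-tailed Fisher exact test.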

In series [3] the test system is Semliki Forest virus. Put plainly: Effect against semliki forest virus infection in mice at an ip dose of 200 mg/kg; 3/12. The format is functional. Conditions: route intraperitoneal. In short, it runs like this: as §2
For series [4], the species on record is Mus musculus. As to the kind of experiment: Ability to activate CBA/CaJ Mice spleen cells to proliferate in vitro by measuring new DNA synthesis in a [3H]thymidine incorporation assay at 0 mM. The series is classed as functional. The method, boiled down: as §1
For series [5], the species on record is Mus musculus. As to the kind of experiment: Ability to activate CBA/CaJ Mice spleen cells to proliferate in vitro by measuring new DNA synthesis in a [3H]thymidine incorporation assay at 0.01 mM. The series is classed as functional. The method, boiled down: as §1
Series [6] is filed under the species Mus musculus. Put plainly: Ability to activate CBA/CaJ Mice spleen cells to proliferate in vitro by measuring new DNA synthesis in a [3H]thymidine incorporation assay at 0.20 mM. The series is classed as functional. In short, it runs like this: as §1
For series [7], the system named is YAC-1. As to the kind of experiment: (§3) In vivo effect on murine NK cell activity in isolated CBA/CaJ mice spleen cells and cytotoxicity measured against YAC-1 cells at a targetor ratio 50:1. The format is functional, Mus musculus. In short, it runs like this: (§4)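 Female CBA/CaJ mice aged 6–8 weeks, two per group, received 150 mg/kg ip in 2% aqueous sodium bicarbonate as 75 mg/kg bid for one day; the placebo was vehicle. After 24 h, spleen cells were pooled and tested against YAC-1 targets in a 4-h 51Cr-release assay, in triplicate, at the stated effector:target ratio.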

For series [8], the system named is Semliki Forest virus. As to the kind of experiment: Effect against semliki forest virus infection in mice at an ip dose of 200 mg/kg. The format is functional. Conditions: route intraperitoneal. In short, it runs like this:
as §2

The species entered for series [9] is Mus musculus. As to the kind of experiment: Ability to activate CBA/CaJ Mice spleen cells to proliferate in vitro by measuring new DNA synthesis in a [3H]thymidine incorporation assay at 0.40 mM. The series is classed as functional. The method, boiled down:
as §1

Series [10] has as its system YAC-1. Put plainly: (§5) In vivo effect on murine NK cell activity in isolated CBA/CaJ mice spleen cells and cytotoxicity measured against YAC-1 cells at a targetor ratio 100:1. The series is classed as functional, Mus musculus. The method, boiled down:
as §4

The subject of series [11] is Semliki Forest virus. Put plainly: Effect against semliki forest virus infection in mice at an ip dose of 100 mg/kg; 6/12. The format is functional. Conditions: route intraperitoneal. In short, it runs like this: as §2
Series [12] has as its system YAC-1. Put plainly: In vivo effect on murine NK cell activity in isolated CBA/CaJ mice spleen cells and cytotoxicity measured against YAC-1 cells at a targetor ratio 50:1. The series is classed as functional, Mus musculus. In short, it runs like this: as §4
Series [13] deals with Mus musculus. As to the kind of experiment: Effect against semliki forest virus infection in mice at an ip dose of 200 mg/kg. The format is functional. To be noted: route intraperitoneal. In short, it runs like this:
as §2

In series [14] the test system is Mus musculus. Put plainly: Effect against semliki forest virus infection in mice at an ip dose of 100 mg/kg; 0/12. The format is functional. To be noted: route intraperitoneal. The method, boiled down: as §2
Series [15] deals with Mus musculus. Put plainly: Effect against semliki forest virus infection in mice at an ip dose of 100 mg/kg. Conditions: route intraperitoneal. The series is classed as functional. In short, it runs like this:
as §2

The test system of series [16] is Mus musculus. Put plainly: Effect against semliki forest virus infection in mice at an ip dose of 200 mg/kg; 2/11. The series is classed as functional. Conditions: route intraperitoneal. The method, boiled down: as §2
Series [17] relates to YAC-1. As to the kind of experiment: In vivo effect on murine NK cell activity in isolated CBA/CaJ mice spleen cells and cytotoxicity measured against YAC-1 cells at a targetor ratio 100:1. The format is functional, Mus musculus. In short, it runs like this:
as §4

Series [18] has as its system Mus musculus. As to the kind of experiment: Effect against semliki forest virus infection in mice at an ip dose of 200 mg/kg''; 11/11. The series is classed as functional. To be noted: route intraperitoneal. In short, it runs like this: as §2
Series [19] deals with Mus musculus. Put plainly: Effect against semliki forest virus infection in mice at an ip dose of 100 mg/kg; 4/9. The format is functional. To be noted: route intraperitoneal. In short, it runs like this:
as §2

Series [20] relates to YAC-1. Described as §3. The series is classed as organism-based. Conditions: mouse. The method, boiled down:
as §4

Series [21] deals with Semliki Forest virus. As to the kind of experiment: Effect against semliki forest virus infection in mice at an ip dose of 200 mg/kg; 9/12. To be noted: route intraperitoneal. The series is classed as functional. The method, boiled down: as §2
For series [22], the system named is YAC-1. Described as §5. The series is classed as organism-based. To be noted: mouse. The method, boiled down: as §4
In series [23] the test system is Semliki Forest virus. Put plainly: Effect against semliki forest virus infection in mice at an ip dose of 200 mg/kg; 11/12. The format is functional. Conditions: route intraperitoneal. In short, it runs like this: as §2
The test system of series [24] is Semliki Forest virus. Put plainly: Effect against semliki forest virus infection in mice at an ip dose of 100 mg/kg; 11/12. The format is functional. To be noted: route intraperitoneal. In short, it runs like this: as §2

Take `Nc1nc(O)c2nc(S)n([C@@H]3O[C@H](CO)[C@@H](O)[C@H]3O)c2n1`: the CPM was 5372 in series [1]; 3633 in series [4]; 3911 in [5]; 23092 in series [6]; 40690 in series [9]. In addition, the Mean survival time in [2] was found to be 8 days; in series [8], 7.5 days. For the same molecule, the figures for the Survivors in series [3] and in series [11] were 25% and 50%, respectively. The “% cytotoxicity” value in series [7] was determined as 43.53%; in [10], 61.33%.

Take `Nc1nc2c(nc(Br)n2[C@@H]2O[C@H](CO)[C@@H](O)[C@H]2O)c(=O)[nH]1`: the Cytotoxicity is listed as 31.33% in series [12] and 45.44% in series [17]. In addition, the CPM in series [1] turned out to be 4835; in series [4], 5204; in series [5], 4387; in series [6], 9199; in series [9], 16771. Further, the Mean survival time in series [13] was 7.1 days; in series [15], 7.7 days. The Survivors in series [14] came out at 0%; in [16] it was 18%.

As for `Nc1nc(O)c2sc(=S)n(C3O[C@H](CO)[C@@H](O)[C@H]3O)c2n1` (stereo not given in full), the Cytotoxicity in series [12] came out at 28.89%; in series [17], 41.38%. Further, the CPM in series [1] stood at 15711; in series [4], 3111; in series [5], 4230; in series [6], 43779; in [9], 53493. Besides, the Mean survival time is greater than 21 days in series [13] and 7 days in [15]. Also, the Survivors in [18] is reported as 100%; in [19] it was 44%.

For the molecule `Cn1c(=O)n(C2O[C@H](CO)[C@@H](O)[C@H]2O)c2nc(N)nc(O)c21` (stereo not given in full), the CPM amounted to 35980 in series [1]; 2000 in series [4]; 6012 in series [5]; 72000 in series [6]; 94100 in series [9]. In addition, the Mean survival time in series [2] came to 7.7 days; in [8], 6.3 days. Besides, the values for the Cytotoxicity in series [20] and in series [22] were 58.8% and 57.89%, respectively. Further, the Survivors is given as 75% in series [21] and 50% in series [11].

Consider `Nc1nc2c(sc(=O)n2[C@@H]2O[C@H](CO)[C@@H](O)[C@H]2O)c(=O)[nH]1` [ISATORIBINE], for which the CPM is reported as 54150 in series [1]; 2000 in [4]; 12000 in [5]; 96680 in series [6]; 107000 in [9]. Further, the Mean survival time was 8 days in series [2] and 6 days in series [8]. Besides, the Survivors in series [23] and in series [24] was 92% in each case. Besides, the Cytotoxicity in [20] is listed as 74.8%; in series [22], 67.8%.

Values taken from ChEMBL document CHEMBL1125125, “Thiazolo[4,5-d]pyrimidine nucleosides. The synthesis of certain 3-beta-D-ribofuranosylthiazolo[4,5-d]pyrimidines as potential immunotherapeutic agents” (J Med Chem, 1990).
